In ChEMBL document CHEMBL1134346, “Labeling and evaluation of N-[11C]methylated quinoline-2-carboxamides as potential radioligands for visualization of peripheral benzodiazepine receptors” (J Med Chem, 2001):

Legend:
Rattus norvegicus [1] = species on record: Rattus norvegicus; test: Tissue (cortex) distribution in Albino male CD rats after 15 minutes expressed as percent of injected dose per gram of organ.; assay type: ADME, organism-based; settings: in vivo, 0.25 h
Method in brief: (§1)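 Radioligand given in saline into tail vein of male albino CD rats (225-250 g); 100-200 µCi per animal, 1-2 Ci/µmol at injection depending on radioligand. Three rats per time point were decapitated under light ether anaesthesia. Blood, plasma, brain regions and washed organs were weighed and gamma-counted. Uptake is %I.D./g tissue, mean ± SD.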

Rattus norvegicus [2] = species on record: Rattus norvegicus; test: Tissue (pituitary) distribution in Albino male CD rats after 30 minutes expressed as percent of injected dose per gram of organ.; assay type: ADME, organism-based, Pituitary gland; settings: in vivo, 0.5 h
Method in brief: (§2)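 Male albino CD rats (225-250 g) received the 11C-labelled radioligand in saline by tail-vein injection. Three rats per time point were decapitated under light ether anaesthesia at 5, 15, 30, 60 or 90 min. Blood was collected heparinized and plasma separated by centrifugation. The pituitary was dissected from the brain. Lung, liver (three-lobe pieces) and right deltoid muscle were sampled, washed in cold saline, gamma-counted and weighed. Results are %I.D./g.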

Rattus norvegicus [3] = species on record: Rattus norvegicus; test: Tissue (lung) distribution in Albino male CD rats after 15 minutes expressed as percent of injected dose per gram of organ.; assay type: ADME, organism-based; settings: in vivo, 0.25 h; method in brief: as §2
[4] = molecular target: Translocator protein (Rattus norvegicus) (UniProt P16257); test: Tissue (muscle) concentration of radioactivity at 30 min post-injection into Albino male CD rats after pretreatment with cold PK 11195.; assay type: functional
Method in brief: (§3)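 Blocking study in male albino CD rats, five per group. Immediately before the 11C radioligand (in saline, i.v. tail vein), rats received 30 µL tail-vein PK 11195 (5 mg/kg; 1.4-1.6 mg) in DMSO:EtOH 1:1, or vehicle. Rats were decapitated at 30 min. Tissues were dissected, washed, gamma-counted and weighed as in the biodistribution study. Results are %I.D./g.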

Rattus norvegicus [5] = species on record: Rattus norvegicus; test: Tissue (pituitary) distribution in Albino male CD rats after 15 minutes expressed as percent of injected dose per gram of organ.; assay type: ADME, organism-based, Pituitary gland; settings: in vivo, 0.25 h; method in brief: as §2
Rattus norvegicus [6] = species on record: Rattus norvegicus; test: Tissue (cortex) distribution in Albino male CD rats after 30 minutes expressed as percent of injected dose per gram of organ.; assay type: ADME, organism-based; settings: in vivo, 0.5 h; method in brief: as §1
[7] = molecular target: Translocator protein (Rattus norvegicus) (UniProt P16257); test: Tissue (cortex) concentration of radioactivity at 30 min post-injection into Albino male CD rats after pretreatment with cold PK 11195.; assay type: functional
Method in brief: (§4)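 Separate groups of five rats received tail-vein PK 11195 (1.4-1.6 mg; 5 mg/kg) in 30 µL DMSO:EtOH 1:1, or vehicle alone, immediately before iv radioligand (90-170 µCi in saline, 0.9-1 Ci/µmol). Rats were decapitated at 30 min and tissues gamma-counted; values are %I.D./g.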

Rattus norvegicus [8] = species on record: Rattus norvegicus; test: Tissue (kidney) distribution in Albino male CD rats after 5 minutes expressed as percent of injected dose per gram of organ.; assay type: ADME, organism-based; settings: in vivo; method in brief: as §1
Rattus norvegicus [9] = species on record: Rattus norvegicus; test: Tissue (lung) concentration of radioactivity at 30 min post-injection into Albino male CD rats with vehicle.; assay type: ADME, organism-based; settings: in vivo, 0.5 h; method in brief: as §3
Rattus norvegicus [10] = species on record: Rattus norvegicus; test: Tissue (adrenal gland) distribution in Albino male CD rats after 30 minutes expressed as percent of injected dose per gram of organ.; assay type: ADME, organism-based; settings: in vivo, 0.5 h; method in brief: as §1
[11] = molecular target: Translocator protein (Rattus norvegicus) (UniProt P16257); test: Tissue (adrenal gland) concentration of radioactivity at 30 min post-injection into Albino male CD rats after pretreatment with cold PK 11195.; assay type: functional, tissue-based; method in brief: as §4
Rattus norvegicus [12] = species on record: Rattus norvegicus; test: Tissue (spleen) distribution in Albino male CD rats after 60 minutes expressed as percent of injected dose per gram of organ.; assay type: ADME, organism-based; settings: in vivo, 1 h
Rattus norvegicus [13] = species on record: Rattus norvegicus; test: Tissue (muscle) concentration of radioactivity at 30 min post-injection into Albino male CD rats with vehicle.; assay type: ADME, organism-based; settings: in vivo, 0.5 h; method in brief: as §3
Rattus norvegicus [14] = species on record: Rattus norvegicus; test: Tissue (testicle) distribution in Albino male CD rats after 15 minutes expressed as percent of injected dose per gram of organ.; assay type: ADME, organism-based; settings: in vivo, 0.25 h; method in brief: as §2
Rattus norvegicus [15] = species on record: Rattus norvegicus; test: Tissue (pituitary) distribution in Albino male CD rats after 90 minutes expressed as percent of injected dose per gram of organ.; assay type: ADME, organism-based, Pituitary gland; settings: in vivo, 1.5 h; method in brief: as §2
Rattus norvegicus [16] = species on record: Rattus norvegicus; test: Tissue (adrenal gland) distribution in Albino male CD rats after 60 minutes expressed as percent of injected dose per gram of organ.; assay type: ADME, organism-based; settings: in vivo, 1 h; method in brief: as §1
Rattus norvegicus [17] = species on record: Rattus norvegicus; test: Tissue (muscle) distribution in Albino male CD rats after 30 minutes expressed as percent of injected dose per gram of organ.; assay type: ADME, organism-based; settings: in vivo, 0.5 h; method in brief: as §2
Rattus norvegicus [18] = species on record: Rattus norvegicus; test: Tissue (spleen) distribution in Albino male CD rats after 30 minutes expressed as percent of injected dose per gram of organ.; assay type: ADME, organism-based; settings: in vivo, 0.5 h; method in brief: as §2
Rattus norvegicus [19] = species on record: Rattus norvegicus; test: Tissue (blood) distribution in Albino male CD rats after 15 minutes expressed as percent of injected dose per gram of organ.; assay type: ADME, organism-based; settings: in vivo, 0.25 h; method in brief: as §1
[20] = molecular target: Translocator protein (Rattus norvegicus) (UniProt P16257); test: Tissue (kidney) concentration of radioactivity at 30 min post-injection into Albino male CD rats after pretreatment with cold PK 11195.; assay type: functional, tissue-based; method in brief: as §4
Rattus norvegicus [21] = species on record: Rattus norvegicus; test: Tissue (lung) distribution in Albino male CD rats after 5 minutes expressed as percent of injected dose per gram of organ.; assay type: ADME, organism-based; settings: in vivo; method in brief: as §2
[22] = molecular target: Translocator protein (Rattus norvegicus) (UniProt P16257); test: Tissue (pituitary) concentration of radioactivity at 30 min post-injection into Albino male CD rats after pretreatment with cold PK 11195.; assay type: functional, tissue-based; settings: Pituitary gland; method in brief: as §3
Rattus norvegicus [23] = species on record: Rattus norvegicus; test: Tissue (heart) distribution in Albino male CD rats after 15 minutes expressed as percent of injected dose per gram of organ.; assay type: ADME, organism-based; settings: in vivo, 0.25 h; method in brief: as §1
Rattus norvegicus [24] = species on record: Rattus norvegicus; test: Tissue (lung) distribution in Albino male CD rats after 30 minutes expressed as percent of injected dose per gram of organ.; assay type: ADME, organism-based; settings: in vivo, 0.5 h; method in brief: as §2
Rattus norvegicus [25] = species on record: Rattus norvegicus; test: Tissue (kidney) distribution in Albino male CD rats after 15 minutes expressed as percent of injected dose per gram of organ.; assay type: ADME, organism-based; settings: in vivo, 0.25 h; method in brief: as §1
Rattus norvegicus [26] = species on record: Rattus norvegicus; test: Tissue (plasma) distribution in Albino male CD rats after 60 minutes expressed as percent of injected dose per gram of organ.; assay type: ADME, organism-based; settings: in vivo, 1 h; method in brief: as §2
[27] = molecular target: Translocator protein (Rattus norvegicus) (UniProt P16257); test: Tissue (liver) concentration of radioactivity at 30 min post-injection into Albino male CD rats after pretreatment with cold PK 11195.; assay type: functional, tissue-based; method in brief: as §4
Rattus norvegicus [28] = species on record: Rattus norvegicus; test: Tissue (cerebellum) distribution in Albino male CD rats after 30 minutes expressed as percent of injected dose per gram of organ.; assay type: ADME, organism-based; settings: in vivo, 0.5 h; method in brief: as §1
Rattus norvegicus [29] = species on record: Rattus norvegicus; test: Tissue (cortex) concentration of radioactivity at 30 min post-injection into Albino male CD rats with vehicle.; assay type: ADME, organism-based; settings: in vivo, 0.5 h; method in brief: as §4
Rattus norvegicus [30] = species on record: Rattus norvegicus; test: Tissue (pituitary) distribution in Albino male CD rats after 5 minutes expressed as percent of injected dose per gram of organ.; assay type: ADME, organism-based, Pituitary gland; settings: in vivo; method in brief: as §2
Rattus norvegicus [31] = species on record: Rattus norvegicus; test: Tissue (blood) distribution in Albino male CD rats after 5 minutes expressed as percent of injected dose per gram of organ.; assay type: ADME, organism-based; settings: in vivo; method in brief: as §1
Rattus norvegicus [32] = species on record: Rattus norvegicus; test: Tissue (liver) distribution in Albino male CD rats after 5 minutes expressed as percent of injected dose per gram of organ.; assay type: ADME, organism-based; settings: in vivo; method in brief: as §2
Rattus norvegicus [33] = species on record: Rattus norvegicus; test: Tissue (kidney) distribution in Albino male CD rats after 90 minutes expressed as percent of injected dose per gram of organ.; assay type: ADME, organism-based; settings: in vivo, 1.5 h; method in brief: as §1
Rattus norvegicus [34] = species on record: Rattus norvegicus; test: Tissue (spleen) distribution in Albino male CD rats after 90 minutes expressed as percent of injected dose per gram of organ.; assay type: ADME, organism-based; settings: in vivo, 1.5 h
Rattus norvegicus [35] = species on record: Rattus norvegicus; test: Tissue (kidney) concentration of radioactivity at 30 min post-injection into Albino male CD rats with vehicle.; assay type: ADME, organism-based; settings: in vivo, 0.5 h; method in brief: as §4
[36] = molecular target: Translocator protein (Rattus norvegicus) (UniProt P16257); test: Tissue (heart) concentration of radioactivity at 30 min post-injection into Albino male CD rats after pretreatment with cold PK 11195.; assay type: functional; method in brief: as §4
Rattus norvegicus [37] = species on record: Rattus norvegicus; test: Tissue (liver) distribution in Albino male CD rats after 60 minutes expressed as percent of injected dose per gram of organ.; assay type: ADME, organism-based; settings: in vivo, 1 h; method in brief: as §2
Rattus norvegicus [38] = species on record: Rattus norvegicus; test: Tissue (intestine) distribution in Albino male CD rats after 60 minutes expressed as percent of injected dose per gram of organ.; assay type: ADME, organism-based; settings: in vivo, 1 h; method in brief: as §1
Rattus norvegicus [39] = species on record: Rattus norvegicus; test: Tissue (muscle) distribution in Albino male CD rats after 5 minutes expressed as percent of injected dose per gram of organ.; assay type: ADME, organism-based; settings: in vivo; method in brief: as §2
Rattus norvegicus [40] = species on record: Rattus norvegicus; test: Tissue (cerebellum) distribution in Albino male CD rats after 5 minutes expressed as percent of injected dose per gram of organ.; assay type: ADME, organism-based; settings: in vivo; method in brief: as §1

Sequence of Translocator protein (Rattus norvegicus) (P16257 whole entry, looked up): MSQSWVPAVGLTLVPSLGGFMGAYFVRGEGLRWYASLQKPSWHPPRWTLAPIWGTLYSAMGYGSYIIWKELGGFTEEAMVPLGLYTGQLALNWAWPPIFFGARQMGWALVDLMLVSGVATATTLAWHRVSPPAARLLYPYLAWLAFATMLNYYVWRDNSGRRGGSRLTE

Cc1c(C(=O)N(C)Cc2ccccc2)nc2ccccc2c1-c1ccccc1
I.D./g (Rattus norvegicus [1]): 0.17% | I.D./g (Rattus norvegicus [2]): 0.3% | I.D./g (Rattus norvegicus [3]): 3.32% | I.D./g [4]: > 0.02% | I.D./g (Rattus norvegicus [5]): 0.49% | I.D./g (Rattus norvegicus [6]): 0.09% | I.D./g [7]: 0.02% | I.D./g (Rattus norvegicus [8]): 0.79% | I.D./g (Rattus norvegicus [9]): 0.35% | I.D./g (Rattus norvegicus [10]): 2.99% | I.D./g [11]: < 0.17% | I.D./g (Rattus norvegicus [12]): 1.55% | I.D./g (Rattus norvegicus [13]): 0.03% | I.D./g (Rattus norvegicus [14]): 0.12% | I.D./g (Rattus norvegicus [15]): 0.15% | I.D./g (Rattus norvegicus [16]): 4% | I.D./g (Rattus norvegicus [17]): 0.26% | I.D./g (Rattus norvegicus [18]): 1.46% | I.D./g (Rattus norvegicus [19]): 0.09% | I.D./g [20]: < 0.05% | I.D./g (Rattus norvegicus [21]): 4% | I.D./g [22]: > 0.09% | I.D./g (Rattus norvegicus [23]): 2.62% | I.D./g (Rattus norvegicus [24]): 2% | I.D./g (Rattus norvegicus [25]): 1.17% | I.D./g (Rattus norvegicus [26]): 0.05% | I.D./g [27]: < 0.16% | I.D./g (Rattus norvegicus [28]): 0.12% | I.D./g (Rattus norvegicus [29]): 0.02% | I.D./g (Rattus norvegicus [30]): 0.33% | I.D./g (Rattus norvegicus [31]): 0.2% | I.D./g (Rattus norvegicus [32]): 0.37% | I.D./g (Rattus norvegicus [33]): 1.34% | I.D./g (Rattus norvegicus [34]): 1.56% | I.D./g (Rattus norvegicus [35]): 0.19% | I.D./g [36]: < 0.04% | I.D./g (Rattus norvegicus [37]): 0.41% | I.D./g (Rattus norvegicus [38]): 0.62% | I.D./g (Rattus norvegicus [39]): 0.19% | I.D./g (Rattus norvegicus [40]): 0.25%
